According to publication PMC3431965 (The Journal of organic chemistry, 2012):
Changes are numbered by the printed parent chain. Where two headings read alike, the source gives them in different places.

Legend:
[1] = target: T1, ceramide-specific glucosyltransferase (Mus musculus, UniProt O88693); assay: Ceramide-specific glucosyltransferase assay, mouse testicular microsomes; format: biochemical, C57BL/6 mouse
T1 sequence (O88693 1-394): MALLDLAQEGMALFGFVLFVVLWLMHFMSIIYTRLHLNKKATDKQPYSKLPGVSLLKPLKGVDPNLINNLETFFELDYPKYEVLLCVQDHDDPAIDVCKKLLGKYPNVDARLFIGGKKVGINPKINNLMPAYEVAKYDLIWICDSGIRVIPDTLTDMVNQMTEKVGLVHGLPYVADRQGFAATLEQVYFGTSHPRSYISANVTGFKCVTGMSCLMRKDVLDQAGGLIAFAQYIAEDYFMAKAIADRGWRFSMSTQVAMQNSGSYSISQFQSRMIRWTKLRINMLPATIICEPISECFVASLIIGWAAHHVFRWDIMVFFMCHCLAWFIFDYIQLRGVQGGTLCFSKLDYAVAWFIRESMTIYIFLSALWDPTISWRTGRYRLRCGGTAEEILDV

[2] = target: T2, ceramide-specific glucosyltransferase (Rattus norvegicus, UniProt Q9R0E0); assay: Ceramide-specific glucosyltransferase assay, rat testicular microsomes; format: biochemical, Long Evans (LE) rat
T2 sequence (Q9R0E0 1-394): T1 sequence (O88693 1-394) with D96E, K164R, R249K, T377A

[3] = target: β-galactosidase (Escherichia coli) (Escherichia coli, UniProt P00722); assay: biochemical; details: for β-Gal % Ra (% remaining activity at 100 µM): 100 µM compound; for remaining activity at 100 µM: read-out: β-Gal % Ra (% remaining activity at 100 µM)
[4] = target: α-galactosidase (green coffee beans) (Coffea arabica, UniProt Q42656); assay: biochemical; details: for α-Gal % Ra (% remaining activity at 100 µM): 100 µM compound, substrate at Km; for remaining activity at 100 µM: read-out: α-Gal % Ra (% remaining activity at 100 µM)
[5] = target: T3, α-mannosidase (jack bean) (Canavalia ensiformis, UniProt C0HJB3); assay: Glycosidase inhibition assay, α-mannosidase; format: biochemical; details: for α-Man % Ra (% remaining activity at 100 µM): 100 µM compound, substrate at Km; for remaining activity at 100 µM: read-out: α-Man % Ra (% remaining activity at 100 µM)
T3 sequence (C0HJB3 1-562 limits assumed): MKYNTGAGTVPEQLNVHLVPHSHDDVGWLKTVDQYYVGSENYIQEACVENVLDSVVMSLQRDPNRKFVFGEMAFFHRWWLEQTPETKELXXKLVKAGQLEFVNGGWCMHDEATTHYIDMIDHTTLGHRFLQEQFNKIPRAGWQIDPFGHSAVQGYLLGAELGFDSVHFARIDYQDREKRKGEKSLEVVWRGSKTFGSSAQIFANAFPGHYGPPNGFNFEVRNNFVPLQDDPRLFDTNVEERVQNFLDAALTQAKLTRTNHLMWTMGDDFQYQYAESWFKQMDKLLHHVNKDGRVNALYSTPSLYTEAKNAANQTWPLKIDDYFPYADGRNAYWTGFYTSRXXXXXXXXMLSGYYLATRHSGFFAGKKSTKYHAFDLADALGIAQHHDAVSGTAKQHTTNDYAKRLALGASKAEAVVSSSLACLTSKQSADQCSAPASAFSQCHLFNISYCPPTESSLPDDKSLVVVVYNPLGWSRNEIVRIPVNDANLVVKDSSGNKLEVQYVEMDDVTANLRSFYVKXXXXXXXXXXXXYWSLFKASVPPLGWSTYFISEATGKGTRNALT
T3 sequence (C0HJB3 563-981 partner limits assumed): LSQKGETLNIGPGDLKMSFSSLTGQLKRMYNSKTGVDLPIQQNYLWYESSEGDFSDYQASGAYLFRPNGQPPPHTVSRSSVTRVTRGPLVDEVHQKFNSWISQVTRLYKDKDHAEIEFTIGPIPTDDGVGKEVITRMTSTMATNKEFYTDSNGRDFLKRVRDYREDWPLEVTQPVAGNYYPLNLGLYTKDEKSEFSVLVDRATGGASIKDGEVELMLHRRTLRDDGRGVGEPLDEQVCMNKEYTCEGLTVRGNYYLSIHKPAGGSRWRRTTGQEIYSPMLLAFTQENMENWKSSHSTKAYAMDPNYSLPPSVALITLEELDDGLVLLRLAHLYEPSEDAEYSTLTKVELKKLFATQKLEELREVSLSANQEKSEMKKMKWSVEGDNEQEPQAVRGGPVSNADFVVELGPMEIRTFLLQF
Procedure, shortened: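 Enzyme starts the reaction with test compound at 100 µM. After 4–5 min at room temperature, 0.2 M sodium borate (pH 9.8) quenches it. Absorbance is read at 405 nm and reported as % remaining activity.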

[6] = system: α-glucosidase (Saccharomyces cerevisiae); assay: Glycosidase inhibition assay, α-glucosidase; format: biochemical; details: substrate at Km; for α-Glc % Ra (% remaining activity at 100 µM): 100 µM compound
β-glucosidase (almond) = assay: Glycosidase inhibition assay, β-glucosidase; format: biochemical; details: substrate at Km; for β-Glc % Ra (% remaining activity at 100 µM): 100 µM compound; for IC50: read-out: β-Glc IC50
Procedure, shortened: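 Enzyme is added last; incubation is 4–5 min at room temperature, then 0.2 M sodium borate (pH 9.8) quenches. Absorbance at 405 nm gives % remaining activity at 100 µM compound. IC50 comes from non-linear fitting of relative activity versus concentration to a Hill-slope equation.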

[7] = system: β-mannosidase (Roman snail); assay: Glycosidase inhibition assay, β-mannosidase; format: biochemical; details: 100 µM compound; substrate at Km
Procedure, shortened: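 Test compound is at 100 µM. Enzyme addition starts the reaction, which runs 4–5 min at room temperature before quenching with 0.2 M sodium borate (pH 9.8). Absorbance is read at 405 nm and given as % remaining activity.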

[8] = target: T4, testicular β-glucosidase 2 (Rattus norvegicus, UniProt Q5M868); assay: Testicular glucosidase assay; format: biochemical, Long Evans (LE) rat
T4 sequence (Q5M868 1-912): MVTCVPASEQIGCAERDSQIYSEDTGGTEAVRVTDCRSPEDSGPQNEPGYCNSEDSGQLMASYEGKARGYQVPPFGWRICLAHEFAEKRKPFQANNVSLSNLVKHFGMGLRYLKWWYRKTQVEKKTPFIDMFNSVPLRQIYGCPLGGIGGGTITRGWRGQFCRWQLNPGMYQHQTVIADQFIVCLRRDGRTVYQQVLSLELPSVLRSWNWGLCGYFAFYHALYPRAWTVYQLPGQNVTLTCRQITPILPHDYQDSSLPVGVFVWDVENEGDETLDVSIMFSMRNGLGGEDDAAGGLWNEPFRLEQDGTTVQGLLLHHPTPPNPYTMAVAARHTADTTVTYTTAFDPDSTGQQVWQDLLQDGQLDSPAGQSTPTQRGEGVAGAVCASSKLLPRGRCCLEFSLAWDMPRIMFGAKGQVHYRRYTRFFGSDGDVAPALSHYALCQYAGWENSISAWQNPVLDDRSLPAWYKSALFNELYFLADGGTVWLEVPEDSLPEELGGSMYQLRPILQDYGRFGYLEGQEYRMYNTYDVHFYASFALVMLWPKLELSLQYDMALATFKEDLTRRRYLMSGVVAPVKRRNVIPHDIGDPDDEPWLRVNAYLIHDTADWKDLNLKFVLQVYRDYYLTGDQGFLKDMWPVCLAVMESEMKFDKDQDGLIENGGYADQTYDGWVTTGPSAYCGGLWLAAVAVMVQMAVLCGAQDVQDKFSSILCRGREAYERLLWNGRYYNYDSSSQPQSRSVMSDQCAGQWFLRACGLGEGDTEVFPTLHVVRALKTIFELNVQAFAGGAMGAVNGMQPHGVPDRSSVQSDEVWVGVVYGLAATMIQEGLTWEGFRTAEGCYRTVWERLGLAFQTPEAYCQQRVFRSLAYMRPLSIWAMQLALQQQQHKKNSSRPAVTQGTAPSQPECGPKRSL

[9] = read-out: ceramide-specific glucosyltransferase IC50 (C57BL/6, mouse), mouse testicular microsomes, n.i. = no inhibition at 1000 µM concentration
[10] = read-out: ceramide-specific glucosyltransferase IC50 (LE rat), rat testicular microsomes, n.i. = no inhibition at 1000 µM concentration
[11] = mouse testicular microsomes, n.i. = no inhibition at 1000 µM concentration
[12] = rat testicular microsomes, n.i. = no inhibition at 1000 µM concentration

Chain of α-galactosidase (green coffee beans) (Q42656 16-378): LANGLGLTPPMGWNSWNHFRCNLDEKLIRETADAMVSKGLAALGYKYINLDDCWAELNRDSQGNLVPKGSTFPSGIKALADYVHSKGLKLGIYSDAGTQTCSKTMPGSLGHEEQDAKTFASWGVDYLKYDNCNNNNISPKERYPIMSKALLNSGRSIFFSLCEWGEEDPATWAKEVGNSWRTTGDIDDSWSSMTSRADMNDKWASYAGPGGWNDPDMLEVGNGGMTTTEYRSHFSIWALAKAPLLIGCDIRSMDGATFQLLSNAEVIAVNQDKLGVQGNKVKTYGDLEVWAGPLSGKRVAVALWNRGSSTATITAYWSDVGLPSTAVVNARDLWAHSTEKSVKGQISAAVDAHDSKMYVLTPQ
Chain of β-galactosidase (Escherichia coli) (P00722 2-1024): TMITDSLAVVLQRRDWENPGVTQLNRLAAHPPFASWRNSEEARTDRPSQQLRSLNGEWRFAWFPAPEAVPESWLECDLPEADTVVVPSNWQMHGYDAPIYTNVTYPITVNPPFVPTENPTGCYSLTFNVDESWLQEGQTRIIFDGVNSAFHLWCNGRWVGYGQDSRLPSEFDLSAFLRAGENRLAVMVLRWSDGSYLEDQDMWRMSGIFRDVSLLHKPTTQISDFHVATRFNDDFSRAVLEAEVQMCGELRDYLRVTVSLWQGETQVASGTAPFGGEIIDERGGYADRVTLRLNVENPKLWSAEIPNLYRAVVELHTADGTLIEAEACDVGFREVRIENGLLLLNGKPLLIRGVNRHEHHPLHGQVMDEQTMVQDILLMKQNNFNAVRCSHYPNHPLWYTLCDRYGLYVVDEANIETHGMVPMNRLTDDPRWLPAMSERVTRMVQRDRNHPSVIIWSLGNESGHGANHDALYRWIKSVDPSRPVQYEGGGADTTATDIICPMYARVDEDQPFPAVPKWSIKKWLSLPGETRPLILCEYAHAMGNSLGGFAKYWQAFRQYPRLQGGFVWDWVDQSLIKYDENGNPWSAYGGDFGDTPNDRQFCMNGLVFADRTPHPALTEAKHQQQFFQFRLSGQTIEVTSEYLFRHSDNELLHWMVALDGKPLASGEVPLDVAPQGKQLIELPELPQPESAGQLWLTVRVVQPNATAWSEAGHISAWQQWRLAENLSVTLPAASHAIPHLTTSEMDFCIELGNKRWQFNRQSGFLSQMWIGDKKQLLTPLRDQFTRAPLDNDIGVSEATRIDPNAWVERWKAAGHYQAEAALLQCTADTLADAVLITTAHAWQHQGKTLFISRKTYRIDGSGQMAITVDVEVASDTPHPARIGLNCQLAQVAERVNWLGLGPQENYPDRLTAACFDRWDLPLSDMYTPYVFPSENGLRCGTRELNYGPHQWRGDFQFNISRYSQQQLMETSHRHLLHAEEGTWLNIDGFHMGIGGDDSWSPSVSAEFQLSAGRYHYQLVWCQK

Row | Compound | β-Gal % Ra (% remaining activity at 100 µM) ([3]; substrate at Km) [%] | α-Gal % Ra (% remaining activity at 100 µM) [4] [%] | α-Man % Ra (% remaining activity at 100 µM) [5] [%] | α-Glc % Ra (% remaining activity at 100 µM) [6] [%] | β-Glc % Ra (% remaining activity at 100 µM) (β-glucosidase (almond)) [%] | β-Man % Ra (% remaining activity at 100 µM) [7] [%] | remaining activity at 100 µM [3] [%] | remaining activity at 100 µM [4] [%] | remaining activity at 100 µM [5] [%] | also measured
1 | CCCCN1[C@H](CO)[C@@H](O)[C@@H]1CO [Compound 24, ((2R,3s,4S)-1-Butyl-3-hydroxyazetidine-2,4-diyl)dimethanol] | 109 | 106 | 99 | 65 | 101 | 113 |  |  |  | IC50 [1, 9]: > 300 µM; IC50 [2, 10]: > 300 µM
2 | CCCCCCCCCN1[C@H](CO)[C@@H](O)[C@@H]1CO [Compound 25, ((2R,3s,4S)-3-Hydroxy-1-nonylazetidine-2,4-diyl)dimethanol] | 107 | 66 | 92 |  | 26 | 76 |  |  |  | IC50 [1, 9]: 44 µM; IC50 [2, 10]: 91 µM; IC50 ([6]; read-out: α-Glc IC50): 0.6 µM; IC50 (β-glucosidase (almond)): 20 µM
3 | CCCCCCCCCN1[C@@H](CO)C(O)[C@@H]1CO [Compound 27, ((2S,4S)-3-Hydroxy-1-nonyl-azetidine-2,4-diyl)dimethanol] |  |  |  | 100 | 95 | 106 | 99 | 57 | 99 | IC50 [1]: > 300 µM; IC50 [2]: > 300 µM; IC50 [8]: 70 µM
4 | OC[C@H]1NC[C@@H](O)[C@@H](O)[C@@H]1O [DMJ, 1-deoxymannojirimycin, reference compound] |  |  | 75 |  |  | 77 |  |  |  | 
5 | CCCCCCCCCN1C[C@@H](O)[C@@H](O)[C@@H](O)[C@H](O)[C@@H](O)C1 [Compound 6, (3S,4R,5S,6R,7R)-1-Nonylazocane-3,4,5,6,7-pentaol] | 92 | 100 | 100 | 84 | 85 | 99 |  |  |  | ceramide-specific glucosyltransferase IC50 (C57BL/6, mouse) [1, 11]: n.i.; IC50 [2, 10]: 127 µM
6 | CCCCN1[C@H](CO)C(O)[C@H]1CO [Compound 22, ((2R,4R)-1-Butyl-3-hydroxyazetidine-2,4-diyl)dimethanol] |  |  |  | 100 | 93 | 99 | 99 | 100 | 99 | IC50 [1]: > 300 µM; IC50 [2]: > 300 µM; IC50 [8]: > 300 µM
7 | OC[C@H]1NC[C@H](O)[C@@H](O)[C@H]1O [DGJ, 1-deoxygalactonojirimycin, reference compound] | 23 | 0.05 |  |  |  |  |  |  |  | IC50 ([3]; read-out: β-Gal IC50, substrate at Km): 40 µM
8 | CCCCCCCCCN1CCC[C@@H](O)[C@H](O)[C@@H](O)C1 [Compound 2, (3S,4S,5R)-1-Nonylazocane-3,4,5-triol] |  |  |  | 84 | 43 | 93 | 92 | 100 | 100 | ceramide-specific glucosyltransferase IC50 (C57BL/6, mouse) [1, 11]: n.i.; ceramide-specific glucosyltransferase IC50 (LE rat) [2, 12]: n.i.; IC50 [8]: 803 µM; IC50 (β-glucosidase (almond)): 92 µM
9 | O[C@H]1[C@H](O)[C@@H](O)CN2CC[C@H](O)[C@H]12 [Castano., castanospermine, reference compound] |  |  |  |  | 13.5 |  |  |  |  | 
10 | CCCCN1C/C=C\[C@@H](O)[C@H](O)[C@@H](O)C1 [Compound 3, (3S,4S,5R,Z)-1-Butyl-1,2,3,4,5,8-hexahydroazocine-3,4,5-triol] |  |  |  | 81 | 52 | 99 | 94 | 100 | 100 | ceramide-specific glucosyltransferase IC50 (C57BL/6, mouse) [1, 11]: n.i.; ceramide-specific glucosyltransferase IC50 (LE rat) [2, 12]: n.i.; IC50 (β-glucosidase (almond)): 105 µM
11 | OC[C@H]1NC[C@H](O)[C@@H](O)[C@@H]1O [DNJ, 1-deoxynojirimycin, reference compound] |  |  |  | 34 |  |  |  |  |  | 
12 | CCCCN1C[C@H](O)[C@@H](O)[C@@H](O)[C@H]1CO [NB-DGJ, N-butyldeoxygalactonojirimycin, reference compound] |  |  |  |  |  |  | 9.6 |  |  | IC50 [3]: 6 µM
